Laboratory results published in ChEMBL document CHEMBL1154522, “Aryl sulfamates are broad spectrum inactivators of sulfatases: effects on sulfatases from various sources” (Bioorg Med Chem Lett, 2009).

Legend:
Arylsulfatase = Arylsulfatase (Pseudomonas aeruginosa (strain ATCC 15692 / PAO1 / 1C / PRS 101 / LMG12228), UniProt P51691); experiment: Inhibition of Pseudomonas aeruginosa recombinant arylsulfatase A expressed in Escherichia coli
[1] = Inhibition of Helix pomatia type H1 recombinant sulfatase expressed in Escherichia coli
Method in brief: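 Snail sulfatase incubated at pH 7 with 0–500 µM 3-nitrophenyl sulfamate; residual activity plotted semi-logarithmically against time, and pseudo-first-order rates replotted against inactivator concentration to fit Ki and kinact (E + I ⇌ E·I → E–P).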

[2] = Inhibition of Patella vulgata type 5 recombinant sulfatase expressed in Escherichia coli
Method in brief: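 Limpet sulfatase at pH 7 with 0–12.5 mM sulfamate; semi-logarithmic plots of residual activity over time, inactivation rates replotted against concentration to give Ki and kinact.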

[3] = Inhibition of abalone entrails type 8 recombinant sulfatase expressed in Escherichia coli by fast phase inactivation; parameters: species or system Haliotis corrugata
[4] = Inhibition of abalone entrails type 8 recombinant sulfatase expressed in Escherichia coli by slow phase inactivation; parameters: species or system Haliotis corrugata
[5] = Chemical decomposition at pH 7 after 15 mins; conditions: buffer
[6] = Dissociation constant, pKa of the compound; assay type: physicochemical

Sequence of Arylsulfatase (P51691 whole entry): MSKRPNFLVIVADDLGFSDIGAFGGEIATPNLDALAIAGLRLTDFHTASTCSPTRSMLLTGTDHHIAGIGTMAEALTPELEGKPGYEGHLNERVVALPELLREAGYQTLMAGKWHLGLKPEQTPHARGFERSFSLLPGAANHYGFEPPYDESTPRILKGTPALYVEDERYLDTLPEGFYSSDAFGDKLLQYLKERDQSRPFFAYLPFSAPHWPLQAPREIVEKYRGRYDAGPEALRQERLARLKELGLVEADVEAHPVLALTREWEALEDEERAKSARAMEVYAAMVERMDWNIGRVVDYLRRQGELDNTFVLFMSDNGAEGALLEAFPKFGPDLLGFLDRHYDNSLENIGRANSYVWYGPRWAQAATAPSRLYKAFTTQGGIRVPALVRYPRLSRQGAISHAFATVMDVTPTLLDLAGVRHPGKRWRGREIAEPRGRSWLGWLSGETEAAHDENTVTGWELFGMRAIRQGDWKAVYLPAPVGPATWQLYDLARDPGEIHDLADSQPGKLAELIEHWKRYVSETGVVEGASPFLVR

NS(=O)(=O)Oc1cccc([N+](=O)[O-])c1
Ki (Arylsulfatase): 130 nM
Ki [1]: 35 µM
Ki [2]: 980 µM
Ki [3]: 1.6 mM
Ki [4]: 5 mM
decomposed at 0.25 h [5]: 4.2%

O=[N+]([O-])c1ccc(OS(=O)(=O)O)cc1
pKa [6]: 7.14
